Source: article PMC6690775 (FEBS letters, 2019)
Like-named read-outs stand apart in the source and are kept apart here.

Experiments:
[1] = biological target: T1, Hsc70-NBD (Homo sapiens, UniProt P11142); experiment: ITC binding of modified ADP analogues to Hsc70-NBD; settings: for ΔΗ: binding enthalpy change; for ΔS: binding entropy change
[2] = biological target: T1, Hsc70-NBD; experiment: Competitive inhibition of ATPase activity; assay type: biochemical
Outline: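 PNP/MESG coupling (0.2 U, 0.2 μM, 10 min, 25 °C); ATP at 50 μM final started reaction; A360 read each minute for 60 min, 25 °C; triplicates minus no-enzyme control. IC50 from one-site logIC50 fit of fractional activity; Kiapp from Morrison fit constrained by prior KM.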

[3] = biological target: T2, Hsp70-NBD (Homo sapiens, UniProt P0DMV8); experiment: ITC binding of modified ADP analogues to Hsp70-NBD; settings: for ΔΗ: binding enthalpy change; for ΔS: binding entropy change
T2 sequence (P0DMV8 1-381): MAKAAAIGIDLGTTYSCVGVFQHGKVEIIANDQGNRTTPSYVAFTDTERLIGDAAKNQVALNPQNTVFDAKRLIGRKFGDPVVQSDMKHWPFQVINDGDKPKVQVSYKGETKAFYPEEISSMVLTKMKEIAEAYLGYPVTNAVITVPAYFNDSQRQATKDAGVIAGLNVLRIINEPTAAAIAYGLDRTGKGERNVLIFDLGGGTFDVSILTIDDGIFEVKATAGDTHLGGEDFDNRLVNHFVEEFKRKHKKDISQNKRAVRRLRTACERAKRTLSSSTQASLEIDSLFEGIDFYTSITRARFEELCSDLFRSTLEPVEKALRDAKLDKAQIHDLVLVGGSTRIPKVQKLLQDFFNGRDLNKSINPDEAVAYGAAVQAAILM

[4] = biological target: T3, mortalin-NBD (Homo sapiens, UniProt P38646); experiment: Competitive inhibition of ATPase activity; assay type: biochemical; settings: for inhibition of ATP hydrolysis of mortalin-NBD (in words): compared with ADP
T3 sequence (P38646 52-431): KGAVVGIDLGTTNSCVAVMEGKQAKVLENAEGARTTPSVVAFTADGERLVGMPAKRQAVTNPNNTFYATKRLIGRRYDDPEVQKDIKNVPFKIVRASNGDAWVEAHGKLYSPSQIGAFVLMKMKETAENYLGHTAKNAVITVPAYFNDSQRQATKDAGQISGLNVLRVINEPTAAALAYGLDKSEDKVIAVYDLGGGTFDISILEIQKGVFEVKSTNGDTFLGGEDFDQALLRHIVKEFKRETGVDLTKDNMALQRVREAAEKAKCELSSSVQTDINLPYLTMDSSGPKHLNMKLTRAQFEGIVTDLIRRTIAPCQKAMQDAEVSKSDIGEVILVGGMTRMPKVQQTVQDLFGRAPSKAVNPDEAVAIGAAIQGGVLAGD
Outline: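 Human mortalin-NBD (residues 52–431) was expressed in E. coli Rosetta2(DE3) with a TEV-cleaved His6 tag, then purified by Ni, size-exclusion and Blue columns. Enzyme in binding buffer (HEPES pH 7.8, MgCl2, KCl) was mixed with PNP/MESG and inhibitor at 0–3 mM. ATP was added to 50 μM final, and A360 was read every minute for 60 min at 25 °C, in triplicate, minus no-enzyme control. IC50 came from a one-site logIC50 fit. Kiapp came from a Morrison fit constrained by Et 1 μM, ATP 50 μM and a previously determined KM.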

[5] = biological target: T2, Hsp70-NBD; experiment: Competitive inhibition of ATPase activity; assay type: biochemical
Outline: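 Human Hsp70-NBD (residues 1–381) was expressed in E. coli Rosetta2(DE3) with a TEV-cleaved His6 tag and purified by Ni, size-exclusion and Blue columns. Phosphate release (EnzChek; PNP 0.2 U, MESG 0.2 μM) was measured with inhibitor at 0–3 mM and ATP 50 μM final. A360 was read each minute for 60 min at 25 °C in triplicate, minus no-enzyme control. IC50 came from a one-site logIC50 fit of fractional activity; Kiapp came from a Morrison fit of V0.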

[6] = biological target: T3, mortalin-NBD; experiment: ITC binding of modified ADP analogues to mortalin-NBD; settings: for ΔΗ: binding enthalpy change; for ΔS: binding entropy change
[7] = biological target: T3, mortalin-NBD; settings: previously reported; cited from earlier work
[8] = mortalin-NBD, ITC Kd relative to ADP
[9] = read-out: KIapp, mortalin-NBD 1 μM, ATP 50 μM, 25 °C, Morrison fit

T1 sequence (P11142 1-385): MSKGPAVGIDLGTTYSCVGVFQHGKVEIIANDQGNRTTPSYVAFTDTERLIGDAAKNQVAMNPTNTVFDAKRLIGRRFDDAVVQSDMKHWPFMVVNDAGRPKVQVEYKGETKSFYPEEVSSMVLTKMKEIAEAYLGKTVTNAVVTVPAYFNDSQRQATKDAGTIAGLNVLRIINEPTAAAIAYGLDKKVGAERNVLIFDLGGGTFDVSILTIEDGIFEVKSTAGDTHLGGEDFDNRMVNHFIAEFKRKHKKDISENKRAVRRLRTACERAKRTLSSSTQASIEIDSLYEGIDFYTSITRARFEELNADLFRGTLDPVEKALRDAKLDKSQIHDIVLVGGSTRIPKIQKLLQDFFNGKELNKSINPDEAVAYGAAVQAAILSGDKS

Compound | Kd [1] [µM] | ΔΗ ([1]; ITC, 25 °C, Hsc70-NBD) [kJ/mol] | ΔS ([1]; ITC, 25 °C, Hsc70-NBD) [J/mol·K] | IC50 [2] [µM] | Ki [2] [µM] | Kd [3] [µM] | ΔΗ ([3]; ITC, 25 °C, Hsp70-NBD) [kJ/mol] | ΔS ([3]; ITC, 25 °C, Hsp70-NBD) [J/mol·K] | IC50 [4] [µM] | Ki [4] [µM] | inhibition of ATP hydrolysis of mortalin-NBD (in words) [4] | IC50 [5] [µM] | Ki [5] [µM] | Kd [6] [µM] | ΔΗ ([6]; ITC, 25 °C, mortalin-NBD) [kJ/mol] | ΔS ([6]; ITC, 25 °C, mortalin-NBD) [J/mol·K] | affinity tighter than ADP [6, 8] | further results
O=P(O)(O)OP(=O)(O)OC[C@H]1O[C@@H](n2cnc3c(NCCc4ccccc4)ncnc32)[C@H](O)[C@@H]1O [6-PheEt ADP, N6-(2-phenylethyl)adenosine-5’-diphosphate] | 0.237 | -18.06 ± 0.09 | 65.31 ± 1.22 | 2100 | 445 ± 101 | 0.143 | -45.20 ± 0.87 | −22.97 ± 3.25 | 173 | 97.3 ± 9.96 | more effectively compared to ADP | 3120 | 1160 ± 189 | 4.19 | -33.9 ± 2.07 | −10.4 ± 5.17 | ~ 1.25 fold | –
O=P(O)(O)OP(=O)(O)OC[C@H]1O[C@@H](n2cnc3c(NC4CCCCC4)ncnc32)[C@H](O)[C@@H]1O [6-cHe ADP, N6-cyclohexyladenosine-5’-diphosphate] | 0.357 | -25.13 ± 2.35 | 37.74 ± 7.36 | 2230 | 622 ± 183 | 0.199 | -20.78 ± 0.61 | 57.67 ± 0.64 | 1600 | 733 ± 82.1 | weakest inhibition | 2490 | 1240 ± 164 | 14.1 | -22.09 ± 0.29 | 18.84 ± 0.87 | – | –
O=P(O)(O)OP(=O)(O)OC[C@H]1O[C@@H](n2cnc3c(NCc4ccco4)ncnc32)[C@H](O)[C@@H]1O [6-Fu ADP, N6-furfuryladenosine-5’-diphosphate] | 8.7 | -22.83 ± 2.15 | 19.22 ± 5.06 | 6780 | 723 ± 179 | 4.27 | -10.02 ± 2.35 | 68.77 ± 8.28 | 558 | 565 ± 49.6 | – | 3240 | 1860 ± 172 | 5.84 | -21.1 ± 1.16 | 28.7 ± 6.85 | – | –
CSc1nc(N)c2ncn([C@@H]3O[C@H](COP(=O)(O)OP(=O)(O)O)[C@@H](O)[C@H]3O)c2n1 [2-MeS ADP, 2-methylthio-adenosine-5’-diphosphate] | – | – | – | – | – | – | – | – | 902 | 523 ± 98.3 | – | – | – | 9.81 | -12.4 ± 3.62 | 54.5 ± 16.5 | – | binding to Hsc70-NBD (in words) ([1]; ITC): did not yield data that could be fitted; inhibition of Hsc70-NBD (in words) [2]: no reliably demonstrable inhibition; binding to Hsp70-NBD (in words) ([3]; ITC): did not yield data that could be fitted; inhibition of Hsp70-NBD (in words) [5]: no reliably demonstrable inhibition; decrease in affinity compared to ADP [6, 8]: ~2 fold
O=P(O)(O)OP(=O)(O)OC[C@H]1O[C@@H](n2cnc3c(NCc4ccccc4)ncnc32)[C@H](O)[C@@H]1O [6-Bn ADP, N6-benzyladenosine-5’-diphosphate] | 0.159 | -17.06 ± 0.27 | 72.13 ± 2.77 | 1470 | 295 ± 67.2 | 2.16 | -16.49 ± 4.25 | 53.04 ± 14.20 | 119 | 86.5 ± 10.3 | more effectively compared to ADP | 2330 | 1610 ± 137 | 3.52 | -12.5 ± 3.51 | 61.8 ± 12.1 | ~ 1.5 fold | –
Nc1nc(Cl)nc2c1ncn2[C@@H]1O[C@H](COP(=O)(O)OP(=O)(O)O)[C@@H](O)[C@H]1O [2-Cl ADP] | – | – | – | – | – | – | – | – | – | – | more effectively compared to ADP | – | – | – | -19.0 ± 0.721 | 45.4 ± 3.04 | ~ 3 fold | binding to Hsc70-NBD (in words) ([1]; ITC): did not yield data that could be fitted; inhibition of Hsc70-NBD (in words) [2]: no reliably demonstrable inhibition; binding to Hsp70-NBD (in words) ([3]; ITC): did not yield data that could be fitted; Ki [4, 9]: 45.1 ± 2.42 µM; inhibition of Hsp70-NBD (in words) [5]: no reliably demonstrable inhibition; Kd ([6]; ITC, 25 °C, mortalin-NBD): 1.77 µM
Nc1ncnc2c1ncn2[C@@H]1O[C@H](COP(=O)(O)OP(=O)(O)O)[C@@H](O)[C@H]1O [ADP, reference compound] | – | -30.79 ± 0.09 | 34.19 ± 1.55 | – | – | – | -23.98 ± 0.85 | 60.54 ± 3.65 | – | – | – | – | – | – | -27.3 ± 1.29 | 9.36 ± 4.48 | – | Kd ([1]; ITC, 25 °C, Hsc70-NBD): 0.0665 µM; log IC50 ([2]; Hsc70-NBD, ATP 50 μM, one-site logIC50 fit): 2.734 ± 0.117; Ki ([2]; read-out: KIapp, Hsc70-NBD, ATP 50 μM, Morrison fit, ~ denotes ambiguous data): 239 ± 32.2 µM; Kd ([3]; ITC, 25 °C, Hsp70-NBD): 0.0435 µM; Ki [4, 9]: 353 ± 36.2 µM; log IC50 ([5]; Hsp70-NBD, ATP 50 μM, one-site logIC50 fit): 2.697 ± 0.091; Ki ([5]; read-out: KIapp, Hsp70-NBD, ATP 50 μM, Morrison fit, ~ denotes ambiguous data): 440 ± 47.8 µM; Kd [7]: 5.3 ± 0.106 µM
Cc1cccc(CNc2ncnc3c2ncn3[C@@H]2O[C@H](COP(=O)(O)OP(=O)(O)O)[C@@H](O)[C@H]2O)c1 [6-(3-MeBn) ADP, N6-(3-methylbenzyl)adenosine-5’-diphosphate] | 3.35 | -42.78 ± 3.79 | −41.10 ± 12.94 | 8040 | 682 ± 179 | 0.252 | -20.03 ± 0.94 | 58.44 ± 3.96 | 1430 | 675 ± 99.4 | – | 1870 | 1300 ± 148 | 11.4 | -13.1 ± 0.228 | 50.2 ± 1.73 | – | –
